Data reported in ChEMBL document CHEMBL4513216, “Probing the Open Global Health Chemical Diversity Library for Multistage-Active Starting Points for Next-Generation Antimalarials” (ACS Infect Dis, 2020).

Assay: Toxicity liver stage against HepG2, at 10uM
Format: cell-based
Design: test concentration 10 uM, cell line HepG2-A16-CD81EGFP
Conditions: human, HepG2-A16-CD81EGFP cells; read-out: INHIBITION
Outline: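 Uninfected HepG2-A16-CD81EGFP cells, 3 × 10^3 per well, 1536-well, plated on prespotted compound at 10 μM final, parasite-free screening media added to match infected plates; puromycin 10 μM positive, DMSO 0.5% negative; run in parallel with 48 h PbLuc assay at 37 °C, 5% CO2; viability by CellTiter-Glo luminescence, normalized to controls.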

CCC(C)N(Cc1cnc(NCC(=O)O)nc1)Cc1ccsc1 (stereo unspecified)
cytotoxicity at 10 µM: 0.866%

COCc1cccc(NCc2cccnc2)c1
cytotoxicity at 10 µM: 4.16%

CCOC(=O)C1=NOC(Cc2cc(OC)c3c(c2)OCO3)C1 (stereo unspecified)
cytotoxicity at 10 µM: 9.98%

CCc1nc(C)c(C(=O)NCCN2CCC(C)CC2)s1
cytotoxicity at 10 µM: -5.6%

O=C(NCC1CCS(=O)(=O)C1)c1ccc2cccc(Cl)c2n1 (stereo unspecified)
cytotoxicity at 10 µM: -10.1%

CC(C(=O)Nc1ccc(Cl)cn1)n1ccc(C(F)(F)F)n1 (stereo unspecified)
cytotoxicity at 10 µM: 17.6%

CCN1CCN(C(=O)C(C)SC)CC1 (stereo unspecified)
cytotoxicity at 10 µM: 11.4%

COc1cccc(C)c1C(=O)N1C[C@@H](CN(C)C)[C@@H](CO)C1
cytotoxicity at 10 µM: -10.4%

Cc1ccc(N2CC[C@]3(O)CCN(CCN4CCCC4=O)C[C@@H]3C2)nn1
cytotoxicity at 10 µM: -10.1%

O=C(COCC1CC[C@H]2[C@H](CCN2c2ncccn2)O1)N1CCCC1 (stereo partly specified)
cytotoxicity at 10 µM: 1.27%

Cn1cc(-c2cnc3n2CCC32CCN(S(C)(=O)=O)CC2)cn1
cytotoxicity at 10 µM: -127%

CC(C)C1CN(C(=O)c2cc(=O)[nH]c(=O)[nH]2)CCCN1CC1CC1 (stereo unspecified)
cytotoxicity at 10 µM: -2.42%

c1cnnc(NCC2CN(CC3CCOCC3)CCO2)c1 (stereo unspecified)
cytotoxicity at 10 µM: 9.34%

CCn1nc(C(C)C)cc1C(=O)N1CCOc2ccc(OC)cc21
cytotoxicity at 10 µM: 9.27%

Cc1cnc(NCc2ccncc2)nc1-c1cnn(C)c1
cytotoxicity at 10 µM: 15.4%

CCCN(CCc1ccccc1)c1ncnc2oc(C)nc12
cytotoxicity at 10 µM: 8.74%

O=C(Cn1nc2c(cc1=O)CCCC2)N[C@@H](Cc1ccccc1)C(=O)O
cytotoxicity at 10 µM: 3.17%

Cn1ccnc1C1c2nc[nH]c2CCN1Cc1cccnc1 (stereo unspecified)
cytotoxicity at 10 µM: 0.0371%

CN(CC(=O)N1CCCC1)C(=O)Cc1csc(-c2ncccn2)n1
cytotoxicity at 10 µM: -9.51%

CC(C)NC(=O)N1CC[C@@H]2CN(Cc3cccc(Cl)c3)S(=O)(=O)[C@@H]2CC1
cytotoxicity at 10 µM: 4.71%

Cc1noc(C[C@@H]2COC[C@H]3CN(C(=O)C4=CCCC4)C[C@@H]23)n1
cytotoxicity at 10 µM: -0.91%

Cc1cc(C)nc(N(C)CCn2ccnc2C)n1
cytotoxicity at 10 µM: -5.42%

CCCN1CCCN(C(=O)C(CC)N2CCCC2=O)CC1 (stereo unspecified)
cytotoxicity at 10 µM: -6.17%

Cc1cc(NCCNc2cccnc2)nc(N)n1
cytotoxicity at 10 µM: -5.86%

CCC(=O)NCC(CC)Oc1cccc(F)c1 (stereo unspecified)
cytotoxicity at 10 µM: -44%

Fc1ccc(CN2CCCC(c3cc4ncccc4[nH]3)C2)cc1 (stereo unspecified)
cytotoxicity at 10 µM: -1.87%

COc1ccc2nnc(CCC(=O)Nc3nc4c(s3)CCCC4)n2n1
cytotoxicity at 10 µM: -6.98%

Cc1cc(C)c(CNC(=O)NCc2ccncc2)c(=O)[nH]1
cytotoxicity at 10 µM: -5.59%

O=C(c1ccccc1F)N1C[C@H]2CCC[C@@]2(COCc2ccncc2)C1
cytotoxicity at 10 µM: 7.4%

FC(F)(F)c1ccc2[nH]c([C@H]3CCNC3)nc2c1
cytotoxicity at 10 µM: 2.91%

Cc1ccc(N2CC[C@H](O)[C@@H]2Cc2cnn(C)c2)nn1
cytotoxicity at 10 µM: 0.434%

O=C1N(C2CCCCC2)C[C@H]2CN(C3CCC3)CCN12
cytotoxicity at 10 µM: 6.44%

NCC1CCN(C2CCN(c3ccc(-c4ccco4)cc3)CC2)C1 (stereo unspecified)
cytotoxicity at 10 µM: 93.9%

COCC(=O)Nc1nn(Cc2ccc(F)cc2)cc1Cl
cytotoxicity at 10 µM: 7.19%

Cc1n[nH]c(C)c1CNc1nc(-c2ccco2)nc2c1CCNCC2
cytotoxicity at 10 µM: -3.43%

Cc1cc2ccccc2n1CCC(=O)NCCCc1nnc(N)s1
cytotoxicity at 10 µM: 19.6%

CC(C)N(C)CC(=O)N1CCCC(c2ccc(C(=O)O)cc2)C1 (stereo unspecified)
cytotoxicity at 10 µM: -6.09%

CCn1cc(C(=O)NCc2ccc3c(c2)OCO3)c(C)n1
cytotoxicity at 10 µM: 9.9%

CC(Sc1nncn1C)C(=O)NCCCOc1ccc(F)cc1 (stereo unspecified)
cytotoxicity at 10 µM: -49.2%

Cc1ccc(-c2nnc(CN3CCOCC(CO)C3)o2)n1C (stereo unspecified)
cytotoxicity at 10 µM: -3.28%

Cc1ccc(S(=O)(=O)NCC(C)(C)N)c(F)c1
cytotoxicity at 10 µM: 7.42%

O=C(CSC1=NS(=O)(=O)c2cc(F)ccc2N1)c1ccccc1
cytotoxicity at 10 µM: -10.7%

CCc1cnc(N2C[C@H]3CCCC(N(C)Cc4ccccn4)[C@H]3C2)nc1 (stereo partly specified)
cytotoxicity at 10 µM: -114%

CCOCCOC(C)C(=O)Nc1ccc2ccn(CCN(C)C)c2c1 (stereo unspecified)
cytotoxicity at 10 µM: 10.1%

O=C(NCC1CC1)[C@@H]1C[C@@H]2CCN(Cc3ccccc3)C[C@H]2O1
cytotoxicity at 10 µM: 4.21%

O=c1cc(CN(CCO)C2CC2)nc2ccc(Cl)cn12
cytotoxicity at 10 µM: 14.7%

CCn1ccnc1CN1CCC(Oc2cccc(F)c2)(C(=O)O)CC1
cytotoxicity at 10 µM: 3.67%

CN1CCO[C@@H]2CN(C(=O)c3ccc4ncccc4c3)CC[C@@H]2C1
cytotoxicity at 10 µM: -112%

Cc1cc(F)ccc1S(=O)(=O)N1CCN(C)Cc2ccccc21
cytotoxicity at 10 µM: 4.06%

N#Cc1cccc(CNc2cc(CO)ccc2Cl)c1
cytotoxicity at 10 µM: 11.5%

COc1ccc(COCC(=O)N2CCN(CC(C)(C)O)CC2)cc1
cytotoxicity at 10 µM: -4.92%

OCC1CCCN1c1cc(NCc2cccnc2)ncn1 (stereo unspecified)
cytotoxicity at 10 µM: -16.6%

CN(CCCc1n[nH]c(N)c1C#N)C(=O)NC1CC1
cytotoxicity at 10 µM: 5.85%

Cc1ccccc1-c1csc2c(=O)[nH]c(N3CCCC(C(=O)O)C3)nc12 (stereo unspecified)
cytotoxicity at 10 µM: -3.16%

C/C=C(\C)CN1CCCn2nc(CNC(=O)C3CCC3)cc2C1
cytotoxicity at 10 µM: 4.92%

Cc1ccc(CNC(=O)Cn2nc(-c3ccc(F)cc3)oc2=O)cc1F
cytotoxicity at 10 µM: -5.86%
